Bioassay records deposited in PubChem BioAssay by several laboratories.
Dynein transport: inhibitors of GR-EGFP nuclear translocation, primary screen, dynein cargo transport inhibitor project, imaging, high-content, 3617.4 mouse cells | test concentration mostly 20 µM; stimulated with dexamethasone, 1 µM; active compounds read low | z-score, hits read low | 220,000 compounds, 0.47% hits;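 active means plate z-score of nuclear minus cytoplasmic receptor signal below a set negative limit, without overly bright fluorescence or cell loss, cut at about -3.5 in these data, passing the limit was not always enough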;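 further: z-score of nuclear minus cytoplasmic ring GR-EGFP intensity difference per well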
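Schedule: 48 h induction, then 1 h compound, then 30 min agonist, 37 °C. Buffer or medium: tetracycline-free induction medium containing charcoal-stripped FBS. Reagent: 1.0 µM final dexamethasone stimulus. Evaluation: nuclear versus cytoplasmic GR-EGFP signal, averaged per well. Signal: high-content fluorescence imaging after fixation.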
Beta2AR agonist: beta2AR agonists driving receptor internalization, primary screen, cell-based, FAP fluorogen, flow cytometry; 340,000 compounds, 0.43% hits; Am2.2-beta2AR cells; response, % (test concentration not listed); Beta-2 adrenergic receptor (Homo sapiens), P07550;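 active means response above a set limit, near 3 SD of response in nonfluorescent compounds, cut at about 42% in these data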
Target sequence (P07550 whole entry, looked up): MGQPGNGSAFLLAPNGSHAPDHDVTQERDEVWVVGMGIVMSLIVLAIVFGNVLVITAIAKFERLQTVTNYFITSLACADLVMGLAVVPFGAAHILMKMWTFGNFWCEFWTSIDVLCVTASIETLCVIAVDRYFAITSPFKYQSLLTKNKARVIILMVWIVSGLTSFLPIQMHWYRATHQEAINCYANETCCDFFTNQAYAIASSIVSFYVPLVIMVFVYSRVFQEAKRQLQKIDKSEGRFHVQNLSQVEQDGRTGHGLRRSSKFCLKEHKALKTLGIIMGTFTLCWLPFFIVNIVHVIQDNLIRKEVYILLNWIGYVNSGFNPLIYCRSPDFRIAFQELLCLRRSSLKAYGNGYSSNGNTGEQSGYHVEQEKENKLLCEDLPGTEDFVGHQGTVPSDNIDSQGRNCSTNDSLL
TLR9-MyD88 inh: inhibitors of TLR9-MyD88 association in cells, primary screen, cell-based, CHO, BLA complementation, fluorescence; Toll-like receptor 9 (Homo sapiens) + Myeloid differentiation primary response protein …; CCF4 FRET ratio; inhibition, % at 4.98 µM; 340,000 compounds, 0.21% hits; AID 504734, 2011;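 active means inhibition above the mean over all tested compounds plus 3 SD, cut at about 21% in these data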;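 further: 0% = DMSO only wells and 100% = clavulanate BLA inhibitor control wells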
TLR4-MyD88 BLA: inhibitors of TLR4-MyD88 association in cells, primary screen, cell-based, HeLa CL3-4, BLA complementation, FRET ratio. Toll-like receptor 4 (Homo sapiens) + Myeloid differentiation primary response protein …. HeLa CL3-4 TLR4/MyD88 BLA complementation. inhibition, % at 8.4 µM. 200,000 compounds, 0.18% hits. AID 861, 2007; in the data active means inhibition above about 25%;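 further: 0% = vehicle and 100% = reference inhibitor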
ABHD5 PLIN5 PPI: ABHD5-PLIN5 interaction inhibitors, primary screen, cell lysate, split luciferase complementation, luminescence | Perilipin-5 (Homo sapiens) + 1-acylglycerol-3-phosphate O-acyltransferase ABHD5 (Homo … | Split G. princeps luciferase complementation, 4 h | inhibition, % at 4 µM | 360,000 compounds, 0.78% hits;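 active means inhibition above the mean inhibition across every tested compound plus 3 SD, cut at about 22% in these data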;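 further: 0% = DMSO only wells and the 100% control is not disclosed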
NOD2-RIPK2 inh: NOD2-RIPK2 binding disruptors in cells, primary screen, fluorescence, CHO cells, BLA complementation; Receptor-interacting serine/threonine-protein kinase 2 (Homo sapiens), O43353; CCF4 ratio; inhibition, % at 4.98 µM; 360,000 compounds, 0.38% hits; AID 624267, 2012; in the data active means inhibition above about 21%;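 further: 0% = vehicle only and 100% = reference blocker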
NOD2 RIPK2 conf: NOD2-RIPK2 binding disruptors, retest, confirmation, fluorescence, CHO cells, BLA complementation, triplicate. shares compounds with NOD2-RIPK2 inh. CCF4 FRET. inhibition, % at 4.98 µM. 1,200 compounds, 70% hits;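 active means mean inhibition across replicates above a set limit taken from the earlier primary screen, cut at about 21% in these data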;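 further: 0% = DMSO-only wells and the high end = clavulanate BLA-blocked wells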
BLA counter: hits BLA reporter in NOD2-RIPK2 inhibitor counterscreen; CHO BLA reporter, CCF4 FRET ratio; 1,200 compounds, 57% hits; inhibition, % at 4.98 µM; shares compounds with NOD2-RIPK2 inh;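 active means mean inhibition above the low-control mean inhibition plus three low-control SD, cut at about 11% in these data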;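 further: 0% = DMSO only wells and 100% = clavulanate high control wells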
* = called active by the depositor. Shown are actives, neighbours in structure and some others; about 1.6% of the full set was active somewhere.

CCOC(=O)Nc1ccc2c3c(cccc13)-c1ccccc1-2 was read as Beta2AR agonist 21, TLR9-MyD88 inh 16, ABHD5 PLIN5 PPI -7, NOD2-RIPK2 inh 34*, NOD2 RIPK2 conf 31* and BLA counter 47*.
CC1(Cc2ccc(F)cc2)C(=O)Nc2ccc(-c3cccnc3)cc21 (configuration not stated) was read as ABHD5 PLIN5 PPI -1 and NOD2-RIPK2 inh -5.
`CC1(C(=O)NS(=O)(=O)C2CC2)CCN(C(=O)c2ccccc2F)C1` (configuration not stated) gave ABHD5 PLIN5 PPI 6 and NOD2-RIPK2 inh -4.
Screening O=C(NC1CCCCC1)C(c1ccnc2ccccc12)n1c(=O)c(-c2cc3ccccc3[nH]2)nc2ccccc21 (configuration not stated) returned ABHD5 PLIN5 PPI -9, NOD2-RIPK2 inh 51*, NOD2 RIPK2 conf 50* and BLA counter 67*.
Screening COc1ccc(Br)cc1C(=O)N/N=C/c1ccc([N+](=O)[O-])cc1 returned Dynein transport -0.21, Beta2AR agonist 8, TLR9-MyD88 inh -11, TLR4-MyD88 BLA -12, ABHD5 PLIN5 PPI -1 and NOD2-RIPK2 inh 0.
For Cc1ccc2c(c1)C(=O)C(=O)N2CC1COc2ccccc2O1 (configuration not stated) the results were Beta2AR agonist 17, TLR9-MyD88 inh 6, ABHD5 PLIN5 PPI 13, NOD2-RIPK2 inh 24*, NOD2 RIPK2 conf 12 and BLA counter -5.
Screening O=C(Nc1ccc2ccccc2c1)C(C1CC1)n1c(=O)c(-c2cc3ccccc3[nH]2)nc2ccccc21 (configuration not stated) returned ABHD5 PLIN5 PPI -10, NOD2-RIPK2 inh 45*, NOD2 RIPK2 conf 41* and BLA counter 66*.
Nc1cccc([N+](=O)[O-])c1 was read as Dynein transport 0.54, Beta2AR agonist 0, TLR9-MyD88 inh -10, TLR4-MyD88 BLA -15, ABHD5 PLIN5 PPI 7 and NOD2-RIPK2 inh -12.
Screening CCc1ccc(NC(=O)Cn2c(=O)c3cccn3c3ccccc32)cc1 returned Beta2AR agonist 2, TLR9-MyD88 inh -2, ABHD5 PLIN5 PPI -3, NOD2-RIPK2 inh 22*, NOD2 RIPK2 conf 11 and BLA counter -2.
For O=C(CC1SC2=NCCN2C1=O)Nc1ccccc1 (configuration not stated) the results were Dynein transport -0.7, Beta2AR agonist 0, TLR9-MyD88 inh -3, TLR4-MyD88 BLA 4, ABHD5 PLIN5 PPI -4 and NOD2-RIPK2 inh 5.
For C=CSc1sc(Cl)c(N2CCOCC2)c1[N+](=O)[O-] the results were Dynein transport -3, Beta2AR agonist -207, TLR9-MyD88 inh 2, TLR4-MyD88 BLA -5, ABHD5 PLIN5 PPI 1 and NOD2-RIPK2 inh -7.
O=C(Nc1cccc([N+](=O)[O-])c1)c1ccc(-c2ccccc2)cc1 was read as Dynein transport 0.98, Beta2AR agonist 6, TLR9-MyD88 inh 4, TLR4-MyD88 BLA 16, ABHD5 PLIN5 PPI -6, NOD2-RIPK2 inh 34*, NOD2 RIPK2 conf 6 and BLA counter 3.
Nc1ccn([C@@H]2O[C@H](CNCc3ccc(-c4cc(C(F)(F)F)ccc4Cl)o3)[C@@H](O)[C@H]2O)c(=O)n1 was read as TLR9-MyD88 inh 15, ABHD5 PLIN5 PPI 0 and NOD2-RIPK2 inh 3.
`CCc1cc2c(=O)nc3n(c2s1)Cc1ccccc1/C3=C(/O)c1ccccc1Cl` gave Dynein transport 0.11, Beta2AR agonist 9, TLR9-MyD88 inh 16, TLR4-MyD88 BLA 0, ABHD5 PLIN5 PPI -1, NOD2-RIPK2 inh 31*, NOD2 RIPK2 conf -1 and BLA counter -5.
For O=C(NC1CCCCC1)C(c1ccccc1)n1c(=O)c(-c2cc3ccccc3[nH]2)nc2ccccc21 (configuration not stated) the results were ABHD5 PLIN5 PPI -1, NOD2-RIPK2 inh 44*, NOD2 RIPK2 conf 40* and BLA counter 66*.
For COc1ccc(CNC(=O)COc2cc(=O)n(C)c3ccccc23)cc1 the results were Dynein transport -0.37, Beta2AR agonist -15, TLR9-MyD88 inh -14, TLR4-MyD88 BLA -2, ABHD5 PLIN5 PPI -3, NOD2-RIPK2 inh 25*, NOD2 RIPK2 conf -2 and BLA counter -3.
`CCOC(=O)[C@]12Cc3c(cc(OC)c(OC)c3OC)[C@H]1N(C1CCCCC1)C(=O)c1cc(OC)ccc12` gave ABHD5 PLIN5 PPI 18, NOD2-RIPK2 inh 30*, NOD2 RIPK2 conf 28* and BLA counter -4.
CCOCCCNC(=O)c1ccc2c(c1)N=C(CC)c1cc(Br)ccc1S2 was read as Dynein transport 0.11, Beta2AR agonist 26, TLR9-MyD88 inh -2, TLR4-MyD88 BLA 3, ABHD5 PLIN5 PPI -1, NOD2-RIPK2 inh 28*, NOD2 RIPK2 conf 7 and BLA counter 0.
`O=C(Nc1ccc2c(c1)OCCO2)C(C1CC1)n1c(=O)c(-c2cc3ccccc3[nH]2)nc2ccccc21` (configuration not stated) gave ABHD5 PLIN5 PPI 2, NOD2-RIPK2 inh 45*, NOD2 RIPK2 conf 38* and BLA counter 61*.
For CC(NC(=O)C1CCN(S(=O)(=O)c2cccc3cccnc23)CC1)c1ccccc1 (configuration not stated) the results were Beta2AR agonist -7, TLR9-MyD88 inh -1, ABHD5 PLIN5 PPI 1 and NOD2-RIPK2 inh 2.
CC(C)CC(N)c1csc(Nc2ncccn2)n1 (configuration not stated) was read as ABHD5 PLIN5 PPI 4 and NOD2-RIPK2 inh -5.
Screening CN(Nc1cccc(Cl)c1)c1cccc(Cl)c1 returned Beta2AR agonist 14, TLR9-MyD88 inh 3, ABHD5 PLIN5 PPI -14 and NOD2-RIPK2 inh -12.
O=c1n(Cc2ccccc2)nc2n1-c1ccccc1SC2 was read as Dynein transport -0.08, Beta2AR agonist 4, TLR9-MyD88 inh 1, ABHD5 PLIN5 PPI 3 and NOD2-RIPK2 inh -12.
CC1(Oc2cccc(C#N)c2)CCN(Cc2csc3ccccc23)C1 (configuration not stated) was read as ABHD5 PLIN5 PPI -3 and NOD2-RIPK2 inh 8.
